Measurements published in ChEMBL document CHEMBL1141246, “Transformations of manool. tri- and tetracyclic norditerpenoids with in vitro activity against Plasmodium falciparum” (J Nat Prod, 2007).
≈ marks a conversion by molar mass, not a printed value.

How the values were obtained:
Plasmodium falciparum = test: Antiparasitic activity against Plasmodium falciparum 3D7 after 48 hrs; assay type: functional, organism-based; conditions: 3D7, 48 h
Procedure, shortened: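 P. falciparum 3D7 cultures diluted with fresh medium and erythrocytes to 2% parasitemia, 2% hematocrit. Serial compound dilutions added and plates held 48 h at 37 °C. Viability read as parasite lactate dehydrogenase activity, relative to solvent controls with 0.5% DMSO.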

[1] = Hemolytic activity in human erythrocytes at 100 ug/mL after 48 hrs relative to 0.2% saponin; assay type: ADME, cell-based, Erythrocyte; conditions: read-out: Activity
Procedure, shortened: (§1)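 Uninfected normal erythrocytes at 2% hematocrit incubated 48 h with compound dilutions in duplicate plates. Cells pelleted at 200g for 3 min, and hemoglobin in the supernatant read by absorbance at 405 nm. Percent hemolysis calculated against 0.2% saponin.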

[2] = Effect on erythrocyte shape in human erythrocytes assessed as echinocytes at 50 ug/mL after 48 hrs; assay type: ADME, cell-based
Procedure, shortened: (§2)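 Fresh erythrocytes at 2% hematocrit incubated 48 h in parasite culture medium alone or with compound. Suspensions then wet-mounted under coverslips and examined at once by phase-contrast microscopy with a 100× oil objective; Giemsa-stained thin smears were also examined. Percent stomatocytes, echinocytes and knizocytes scored using shape definitions of Lim et al.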

[3] = Effect on erythrocyte shape in human erythrocytes assessed as stomatocytes at 100 ug/mL after 48 hrs; assay type: ADME, cell-based; procedure, shortened: as §2
[4] = Effect on erythrocyte shape in human erythrocytes assessed as echinocytes at 100 ug/mL after 48 hrs; assay type: ADME, cell-based; procedure, shortened: as §2
[5] = Hemolytic activity in human erythrocytes at 200 ug/mL after 48 hrs relative to 0.2% saponin; assay type: ADME, cell-based, Erythrocyte; conditions: read-out: Activity; procedure, shortened: as §1
[6] = Effect on erythrocyte shape in human erythrocytes assessed as stomatocytes at 50 ug/mL after 48 hrs; assay type: ADME, cell-based; procedure, shortened: as §2
[7] = Effect on erythrocyte shape in human erythrocytes assessed as […] and stomatocytes at 100 ug/mL after 48 hrs; assay type: ADME, cell-based; procedure, shortened: as §2

## C=C[C@@]1(C)CCC2[C@@](O)(CC[C@H]3C(C)(C)[C@@H](O)CC[C@]23C)C1 (stereo partly specified)
Plasmodium falciparum
  IC50: 7 µg/mL (≈ 22.8 µM)

## CCO[C@@]12CC[C@H]3[C@@](CC[C@H]4C(C)(C)CCC[C@@]43C)(C1)OC(=O)C2
[1]
  hemolysis at 48 h, 100 ug/mL: 0%
[2]
  Activity: 2%
[3]
  Activity: 0%
[4]
  Activity: 9%
Plasmodium falciparum
  IC50: 19.6 µg/mL (≈ 58.6 µM)
[5]
  hemolysis at 48 h, 200 ug/mL: 0%
[6]
  Activity: 1%

## CCOC(=O)/C=C1\CC[C@H]2[C@@](O)(CC[C@H]3C(C)(C)CCC[C@@]32C)C1
[1]
  hemolysis at 48 h, 100 ug/mL: 3%
[2]
  Activity: 2%
[3]
  Activity: 8%
[4]
  Activity: 0%
Plasmodium falciparum
  IC50: 5.7 µg/mL (≈ 17 µM)
[5]
  hemolysis at 48 h, 200 ug/mL: 17%
[6]
  Activity: 2%

## C=C[C@@]1(C)CCC2=C(C1)C(=O)C[C@H]1C(C)(CO)[C@@H](O)CC[C@]21C (stereo partly specified)
Plasmodium falciparum
  IC50: 7 µg/mL (≈ 22 µM)

## C=C[C@@]1(O)CC[C@H]2[C@@](O)(CC[C@H]3C(C)(C)CCC[C@@]32C)C1
[1]
  hemolysis at 48 h, 100 ug/mL: 0.6%
[2]
  Activity: 3%
[3]
  Activity: 1%
[4]
  Activity: 2%
Plasmodium falciparum
  IC50: 10.7 µg/mL (≈ 36.6 µM)
[5]
  hemolysis at 48 h, 200 ug/mL: 0.2%
[6]
  Activity: 1%

## CCOC(=O)/C=C1/CC[C@H]2[C@@](O)(CC[C@H]3C(C)(C)CCC[C@@]32C)C1
[1]
  hemolysis at 48 h, 100 ug/mL: 9%
[2]
  Activity: 0%
[7]
  Activity: 17%
[4]
  Activity: 0%
Plasmodium falciparum
  IC50: 3.9 µg/mL (≈ 11.7 µM)
[5]
  hemolysis at 48 h, 200 ug/mL: 34%
[6]
  Activity: 11%

## C=C[C@@]1(C)CCC2=C(CC[C@H]3C(C)(C)[C@@H](O)CC[C@]23C)C1
Plasmodium falciparum
  IC50: 7 µg/mL (≈ 24.3 µM)

## CC1(C)CCC[C@@]2(C)[C@H]1CC[C@@]1(O)CC(CCO)CC[C@@H]12 (stereo partly specified)
[1]
  hemolysis at 48 h, 100 ug/mL: 0%
[2]
  Activity: 3%
[3]
  Activity: 3%
[4]
  Activity: 2%
Plasmodium falciparum
  IC50: 13.3 µg/mL (≈ 45.2 µM)
[5]
  hemolysis at 48 h, 200 ug/mL: 5%
[6]
  Activity: 1%

## CC1(C)CCC[C@@]2(C)[C@H]1CC[C@@]1(O)C/C(=C\CO)CC[C@@H]12
[1]
  hemolysis at 48 h, 100 ug/mL: 2%
[2]
  Activity: 1%
[3]
  Activity: 64%
[4]
  Activity: 0%
Plasmodium falciparum
  IC50: 10.6 µg/mL (≈ 36.2 µM)
[5]
  hemolysis at 48 h, 200 ug/mL: 102%
[6]
  Activity: 5%

## C=C[C@]1(C)C=C2CC[C@H]3C(C)(CO)[C@@H](O)CC[C@]3(C)[C@H]2CC1 (stereo partly specified)
Plasmodium falciparum
  IC50: 7 µg/mL (≈ 23 µM)
